Source: ChEMBL document CHEMBL3046880, “Syntheses and herbicidal activities of novel triazolinone derivatives” (J Agric Food Chem, 2008)

Experiments:
Brassica juncea [1] = experiment: Herbicidal activity against Brassica juncea assessed as growth inhibition at 75 g of active ingredient/ha administered using post-emergence treatment measured 15 days post treatment protocol under greenhouse conditions; assay type: functional
In short: (§1)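 Test agents were formulated as 100 g/L emulsified concentrates (DMF solvent, TW-80 emulsifier), diluted with water and sprayed postemergence on pot-grown weeds. Seeds were sown 1-3 cm deep in clay soil (pH 6.5, 1.6% organic matter, 37.3% clay, CEC […]) and grown at 15–30 °C in a greenhouse. Dicots were treated at the two-leaf stage. Untreated and DMF-treated plants served as controls. Activity was scored visually 15 days after treatment.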

Eclipta prostrata = experiment: Herbicidal activity against Eclipta prostrata assessed as growth inhibition at 75 g of active ingredient/ha administered using post-emergence treatment measured 15 days post treatment protocol under greenhouse conditions; assay type: functional; in short: as §1
Senna tora = experiment: Herbicidal activity against Senna tora assessed as growth inhibition at 150 g of active ingredient/ha administered using post-emergence treatment measured 15 days post treatment protocol under greenhouse conditions; assay type: functional; in short: as §1
Amaranthus retroflexus [2] = experiment: Herbicidal activity against Amaranthus retroflexus assessed as growth inhibition at 37.5 g of active ingredient/ha administered using post-emergence treatment measured 15 days post treatment protocol under greenhouse conditions; assay type: functional; in short: as §1
Gossypium hirsutum [3] = experiment: Phytotoxicity against Gossypium hirsutum (cotton) plant assessed as growth inhibition at 150 g of active ingredient/ha administered using post-emergence treatment measured 30 days post treatment protocol under greenhouse conditions; assay type: organism-based; conditions: in vivo, other, 720 h
In short: (§2)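 Compounds were formulated as 100 g/L emulsified concentrates in DMF with TW-80 as emulsifier, then diluted with water to the required concentration. They were applied postemergence to pot-grown plants in a greenhouse. The soil was clay, pH 6.5, with 1.6% organic matter, 37.3% clay particles and CEC 12.1 mol/kg. Sulfentrazone served as the reference control.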

Setaria viridis [4] = experiment: Herbicidal activity against Setaria viridis (green foxtail) assessed as growth inhibition at 75 g of active ingredient/ha administered using post-emergence treatment measured 15 days post treatment protocol under greenhouse conditions; assay type: functional; in short: as §1
Digitaria sanguinalis = experiment: Herbicidal activity against Digitaria sanguinalis (hairy crabgrass) assessed as growth inhibition at 150 g of active ingredient/ha administered using post-emergence treatment measured 15 days post treatment protocol under greenhouse conditions; assay type: functional; in short: as §1
Chenopodium album [5] = experiment: Herbicidal activity against Chenopodium album assessed as growth inhibition at 37.5 g of active ingredient/ha administered using post-emergence treatment measured 15 days post treatment protocol under greenhouse conditions; assay type: functional; in short: as §1
[6] = Phytotoxicity against Brassica napus (oilseed rape) assessed as growth inhibition at 75 g of active ingredient/ha administered using post-emergence treatment measured 30 days post treatment protocol under greenhouse conditions; assay type: organism-based; conditions: in vivo, read-out: GI; in short: as §2
Chenopodium album [7] = experiment: Herbicidal activity against Chenopodium album assessed as growth inhibition at 150 g of active ingredient/ha administered using post-emergence treatment measured 15 days post treatment protocol under greenhouse conditions; assay type: functional; in short: as §1
[8] = Phytotoxicity against Oryza sativa (rice) plant assessed as growth inhibition at 150 g of active ingredient/ha administered using post-emergence treatment measured 30 days post treatment protocol under greenhouse conditions; assay type: organism-based; conditions: in vivo, read-out: GI; in short: as §2
Echinochloa crus-galli = experiment: Herbicidal activity against Echinochloa crus-galli (barnyard grass) assessed as growth inhibition at 75 g of active ingredient/ha administered using post-emergence treatment measured 15 days post treatment protocol under greenhouse conditions; assay type: functional; in short: as §1
Glycine max [9] = experiment: Phytotoxicity against Glycine max (soybean) plant assessed as growth inhibition at 300 g of active ingredient/ha administered using post-emergence treatment measured 30 days post treatment protocol under greenhouse conditions; assay type: organism-based; conditions: in vivo, other, 720 h; in short: as §2
Glycine max [10] = experiment: Phytotoxicity against Glycine max (soybean) plant assessed as growth inhibition at 150 g of active ingredient/ha administered using post-emergence treatment measured 30 days post treatment protocol under greenhouse conditions; assay type: organism-based; conditions: in vivo, other, 720 h; in short: as §2
Brassica juncea [11] = experiment: Herbicidal activity against Brassica juncea assessed as growth inhibition at 150 g of active ingredient/ha administered using post-emergence treatment measured 15 days post treatment protocol under greenhouse conditions; assay type: functional; in short: as §1
[12] = Phytotoxicity against Oryza sativa (rice) plant assessed as growth inhibition at 300 g of active ingredient/ha administered using post-emergence treatment measured 30 days post treatment protocol under greenhouse conditions; assay type: organism-based; conditions: in vivo, read-out: GI; in short: as §2
Setaria viridis [13] = experiment: Herbicidal activity against Setaria viridis (green foxtail) assessed as growth inhibition at 150 g of active ingredient/ha administered using post-emergence treatment measured 15 days post treatment protocol under greenhouse conditions; assay type: functional; in short: as §1
Chenopodium album [14] = experiment: Herbicidal activity against Chenopodium album assessed as growth inhibition at 75 g of active ingredient/ha administered using post-emergence treatment measured 15 days post treatment protocol under greenhouse conditions; assay type: functional; in short: as §1
Amaranthus retroflexus [15] = experiment: Herbicidal activity against Amaranthus retroflexus assessed as growth inhibition at 75 g of active ingredient/ha administered using post-emergence treatment measured 15 days post treatment protocol under greenhouse conditions; assay type: functional; in short: as §1
Portulaca oleracea = experiment: Herbicidal activity against Portulaca oleracea assessed as growth inhibition at 75 g of active ingredient/ha administered using post-emergence treatment measured 15 days post treatment protocol under greenhouse conditions; assay type: functional; in short: as §1
Gossypium hirsutum [16] = experiment: Phytotoxicity against Gossypium hirsutum (cotton) plant assessed as growth inhibition at 450 g of active ingredient/ha administered using post-emergence treatment measured 30 days post treatment protocol under greenhouse conditions; assay type: organism-based; conditions: in vivo, other, 720 h; in short: as §2
Brassica napus = experiment: Phytotoxicity against Brassica napus (oilseed rape) assessed as growth inhibition at 150 g of active ingredient/ha administered using post-emergence treatment measured 30 days post treatment protocol under greenhouse conditions; assay type: organism-based; conditions: in vivo, other, 720 h; in short: as §2

## CCS(=O)(=O)Nc1cc(-n2nc(C)n(Cc3ccccc3/C(=N\OC)C(=O)OC)c2=O)c(F)cc1Cl
Brassica juncea [1]
  growth inhibition (GI): >80%
Eclipta prostrata
  growth inhibition (GI): >80%
Senna tora
  growth inhibition (GI): 100%
Amaranthus retroflexus [2]
  growth inhibition (GI): >80%
Gossypium hirsutum [3]
  Activity: Toxic
Setaria viridis [4]
  growth inhibition (GI): <50%
Digitaria sanguinalis
  growth inhibition (GI): 50%
Chenopodium album [5]
  growth inhibition (GI): 50%
[6]
  inhibition at 720 h: 80%
Chenopodium album [7]
  growth inhibition (GI): >80%
[8]
  inhibition at 720 h: 0%
Echinochloa crus-galli
  growth inhibition (GI): 50%
Glycine max [9]
  Activity: Toxic
Glycine max [10]
  Activity: Toxic
Brassica juncea [11]
  growth inhibition (GI): >80%
[12]
  inhibition at 720 h: 0%
Setaria viridis [13]
  growth inhibition (GI): 50%
Chenopodium album [14]
  growth inhibition (GI): >80%
Amaranthus retroflexus [15]
  growth inhibition (GI): >80%
Portulaca oleracea
  growth inhibition (GI): 100%
Gossypium hirsutum [16]
  Activity: Toxic
Brassica napus
  Activity: Toxic
